From ChEMBL document CHEMBL1124006, “Synthesis and cognition activating properties of some mono- and bicyclic lactam derivatives” (1988)
Where “and” joins values, the source holds several entries; their conditions need not be identical. Identical values can stand only once.

Columns and labels:
Mus musculus [1] = experiment: Spontaneous motor activity in open field at the dose of 500 mg/kg on mice; assay type: functional
Procedure, shortened: (§1)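 Open-field activity in male and female Swiss mice (22 ± 2 g, 10 per dose), compound given ip in 1% Tween 80 with vehicle-only controls. Tested 15 min after injection: total movements per animal in 5 min, mean ± SD; t test vs vehicle.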

Mus musculus [2] = experiment: Exploratory activity in hole board at the dose of 1000 mg/kg lactam derivatives on mice; assay type: functional
Procedure, shortened: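 Swiss mice of both sexes, 22 ± 2 g, 10 per dose, ip in 1% Tween 80. Hole board (Boissier and Simon); holes explored in 5 min counted by infrared device; mean ± SD.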

Mus musculus [3] = experiment: Traction test (times in seconds on the horizontal wire with forelegs) performed at the dose of 1000 mg/kg lactam derivatives on mice; assay type: functional
Procedure, shortened: (§2)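 Boissier–Simon traction test in Swiss mice (5 male plus 5 female per dose, 22 ± 2 g), dosed ip in 1% Tween 80, with vehicle controls. Read-out: time in seconds each mouse stays hanging by its forelegs on a horizontal wire, mean ± SD; t test vs vehicle.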

Mus musculus [4] = experiment: Exploratory activity in hole board at the dose of 500 mg/kg lactum derivatives on mice; assay type: functional
Procedure, shortened: (§3)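 Swiss inbred mice (male and female, 22 ± 2 g), 10 per dose (5 of each sex), given ip in 1% Tween 80; controls got vehicle only. Boissier–Simon hole board with infrared detection: total holes explored per animal in 5 min, mean ± SD. t test vs vehicle.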

Mus musculus [5] = experiment: Maximal Electroshock seizure (% of animals without seizures) at the dose of 1000 mg/kg lactam derivatives on mice; assay type: functional
Procedure, shortened: (§4)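 Swiss mice of both sexes, 10 per dose, ip in 1% Tween 80. Maximal electroshock set to kill 50% of controls (60 mA, 0.4 s, 0.6 ms pulse width). Mice without seizures counted as protected; percent protected.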

Mus musculus [6] = experiment: Spontaneous motor activity in open field at the dose of 1000 mg/kg on mice; assay type: functional
Procedure, shortened: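 Swiss mice, male and female, 22 ± 2 g, 10 per dose (5 each sex). Dosed ip in 1% Tween 80, doses up to 1000 mg/kg. Open field 15 min after injection; total movements in 5 min; mean ± SD, t test.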

Mus musculus [7] = experiment: Maximal Electroshock seizure (% of animals without seizures) at the dose of 500 mg/kg lactam derivatives on mice; assay type: functional
Procedure, shortened: (§5)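 Swiss mice (5 male, 5 female per dose, 22 ± 2 g) dosed ip in 1% Tween 80, with vehicle controls. Maximal electroshock set to kill 50% of controls: 60 mA, 0.4 s shock, 0.6 ms pulse width. Read-out: percent of animals without seizures.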

Mus musculus [8] = experiment: Traction test (times in seconds on the horizontal wire with forelegs) performed at the dose of 500 mg/kg lactam derivatives on mice; assay type: functional; procedure, shortened: as §2
Mus musculus [9] = experiment: Motor coordination in rotarod test performed (total number of falls in 3 min) at the dose of 1000 mg/kg lactam derivatives on mice; assay type: functional
Procedure, shortened: (§6)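 Rota-rod motor coordination in Swiss mice (10 per dose, sexes mixed, 22 ± 2 g), dosed ip in 1% Tween 80 against vehicle controls. Falls counted per animal, mean ± SD; t test vs vehicle. The table footer gives 3 min and the method gives a 100 s observation period.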

Mus musculus [10] = experiment: Motor coordination in rotarod test performed (total number of falls in 3 min) at the dose of 500 mg/kg lactam derivatives on mice; assay type: functional; procedure, shortened: as §6
Rattus norvegicus [11] = experiment: Effect of lactam derivatives tested at dose of 100 mg/kg in the water- maze test (day 2); assay type: functional
Procedure, shortened: (§7)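 Male Sprague-Dawley rats, 250-300 g, 10 per group; day 1 selects rats unable to leave the water maze within 5 min. Drug dosed ip twice daily on days 2-4, equimolar to 100 mg/kg piracetam. On day 5, two doses 30 min apart, then transtemporal ECS (60 mA/0.2 s). Mazes run 15, 60, 240 min after shock. Errors (reversals plus wrong entrances) and exit time recorded; mean ± SD, t test.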

Rattus norvegicus [12] = experiment: Effect of tested at dose of 100 mg/kg in the water- maze test after 15 minutes (day 4); assay type: functional; procedure, shortened: as §7
Rattus norvegicus [13] = experiment: Effect of tested at dose of 100 mg/kg in the water- maze test after 60 minutes (day 4); assay type: functional; procedure, shortened: as §7
Rattus norvegicus [14] = experiment: Effect of tested at dose of 100 mg/kg in the water- maze test (day 2); assay type: functional; procedure, shortened: as §7
Rattus norvegicus [15] = experiment: Retention time was measured at equimolar doses to 100 mg/kg ip of piracetam; assay type: functional, organism-based; parameters: dose 100 mg/kg
Procedure, shortened: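 Male Sprague-Dawley rats, 8 per group, ip twice for 2 days, equimolar to 100 mg/kg piracetam. Footshock 720 μA, 15 s; retest 24 h later. For remembering rats, retention time T = T' − T0, light-compartment time at retest minus time at acquisition; mean ± SD, t test.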

Rattus norvegicus [16] = experiment: Effect of tested at dose ofv 100 mg/kg in the water- maze test (day 2); assay type: functional; procedure, shortened: as §7
Rattus norvegicus [17] = experiment: Effect of tested at dose of 100 mg/kg in the water- maze test (day 3); assay type: functional; procedure, shortened: as §7
Rattus norvegicus [18] = experiment: Effect of tested at dose of 100 mg/kg in the water- maze test (day 1); assay type: functional; procedure, shortened: as §7
Mus musculus [19] = experiment: Maximal Electroshock seizure (% of animals without seizures) at the dose of 1000 mg/kg on mice; assay type: functional; procedure, shortened: as §4
Rattus norvegicus [20] = experiment: Effect of lactam derivative on retention in one-trial passive avoidance test in rats tested at equimolar doses to 100 mg/kg ip of piracetam; assay type: functional, organism-based; parameters: dose 100 mg/kg; settings: at 100 mg/kg
Procedure, shortened: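 Male Sprague-Dawley rats, 250-300 g, 8 per group, dosed ip twice for 2 days, equimolar to 100 mg/kg piracetam. Trained to avoid dark compartment, 720 μA footshock for 15 s; retested 24 h later with grid off. Rats avoiding dark side 0.2-3 min counted as remembering; percent retention.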

Rattus norvegicus [21] = experiment: Effect of lactam derivatives tested at dose of 100 mg/kg in the water- maze test (day 1); assay type: functional; procedure, shortened: as §7
Rattus norvegicus [22] = experiment: Effect of tested at dose of 100 mg/kg in the water- maze test after 30 minutes (day 4); assay type: functional
Mus musculus [23] = experiment: Traction test (times in seconds on the horizontal wire with forelegs) performed at the dose of 1000 mg/kg on mice; assay type: functional
Procedure, shortened: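 Swiss mice of both sexes, 10 per dose, ip in 1% Tween 80. Boissier and Simon traction test; time spent hanging by forelegs on a horizontal wire, in seconds; mean ± SD.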

Mus musculus [24] = experiment: Motor coordination in rotarod test performed (total number of falls in 3 min) at the dose of 1000 mg/kg on mice; assay type: functional
Mus musculus [25] = experiment: Traction test (times in seconds on the horizontal wire with forelegs) performed at the dose of 1000 mg/kg on mice (statistical significance test); assay type: functional; procedure, shortened: as §2
Mus musculus [26] = experiment: Exploratory activity in hole board at the dose of 1000 mg/kg on mice (statistical significance test); assay type: functional; procedure, shortened: as §3
Mus musculus [27] = experiment: Motor coordination in rotarod test performed (total number of falls in 3 min) at the dose of 500 mg/kg on mice; assay type: functional; procedure, shortened: as §6
Mus musculus [28] = experiment: Maximal Electroshock seizure (% of animals without seizures) at the dose of 500 mg/kg on mice; assay type: functional; procedure, shortened: as §5
Mus musculus [29] = experiment: Traction test (times in seconds on the horizontal wire with forelegs) performed at the dose of 500 mg/kg on mice (statistical significance test); assay type: functional; procedure, shortened: as §2
Mus musculus [30] = experiment: Spontaneous motor activity in open field at the dose of 1000 mg/kg on mice (statistical significance test); assay type: functional; procedure, shortened: as §1
Mus musculus [31] = experiment: Motor coordination in rotarod test performed (total number of falls in 3 min) at the dose of 1000 mg/kg on mice (statistical significance test); assay type: functional; procedure, shortened: as §6

`CCOC(=O)C1CNC(=O)CC1C(=O)OCC` (stereo in doubt; 4) [listing 1 of 2 here] was tested, and the Activity (Mus musculus [1]) was 3410.5, the Activity (Mus musculus [2]) was 20 and the Activity (Mus musculus [3]) was 112.8. For the same molecule, the Activity (Mus musculus [4]) was 20.4, the Activity (Mus musculus [5]) was 0% and the Activity (Mus musculus [6]) was 2522. For the same molecule, the Activity (Mus musculus [7]) was 0%, the Activity (Mus musculus [8]) was 75.8 and the Activity (Mus musculus [9]) was 3.3. For the same molecule, the Activity (Mus musculus [10]) was 1.

In the case of `NC(=O)CN1CCCC1=O` [PIRACETAM], the No. of errors (Rattus norvegicus [11]) was 7.2 and 8.1, the No. of errors (Rattus norvegicus [12]) was 3.2 and the Speed of performance (Rattus norvegicus [12]) was 251. For the same molecule, the No. of errors (Rattus norvegicus [13]) was 3.6, the Speed of performance (Rattus norvegicus [13]) was 197.6 and the Speed of performance (Rattus norvegicus [14]) was 291.5. For the same molecule, the Retention time (Rattus norvegicus [15]) was 43.2 s, the Activity (Mus musculus [2]) was 19.6 and the Speed of performance (Rattus norvegicus [16]) was 282.7. The No. of errors (Rattus norvegicus [17]) was 3.5 and 5, the Speed of performance (Rattus norvegicus [17]) was 249 and 250.1 and the No. of errors (Rattus norvegicus [18]) was 7.6 and 9.1. For the same molecule, the Activity (Mus musculus [19]) was 0%, the Retention (Rattus norvegicus [20]) was 100% and the Activity (Mus musculus [6]) was 3764.3. For the same molecule, the Speed of performance (Rattus norvegicus [21]) was 272.2 and 265, the No. of errors (Rattus norvegicus [22]) was 2.1 and the Speed of performance (Rattus norvegicus [22]) was 235.7. It also gave an Activity (Mus musculus [23]) of 79.9 and an Activity (Mus musculus [24]) of 1.7.

Work on `CCOC(=O)C1CNC(=O)CC1C(=O)OCC` (stereo in doubt; 4) [listing 2 of 2 here] yielded a Retention time (Rattus norvegicus [15]) of 44.2 s and a Retention (Rattus norvegicus [20]) of 100%.

`CCOC(=O)C1CNC(=O)CC1C(=O)OCC` (stereo in doubt; 5) [listing 1 of 2 here] was tested, and the Activity (Mus musculus [25]) was less than 7, the Activity (Mus musculus [1]) was 3025.2 and the Activity (Mus musculus [19]) was 40%. It also gave an Activity (Mus musculus [26]) of 8.9%, an Activity (Mus musculus [27]) of 0.8 and an Activity (Mus musculus [28]) of 0%. For the same molecule, the Activity (Mus musculus [29]) was 65.1, the Activity (Mus musculus [30]) was 782 and the Activity (Mus musculus [31]) was 16.4.

For `CCOC(=O)C1CNC(=O)CC1C(=O)OCC` (stereo in doubt; 5) [listing 2 of 2 here], the Retention time (Rattus norvegicus [15]) was 47.2 s and the Retention (Rattus norvegicus [20]) was 100%.
